Experimental data as given in ChEMBL document CHEMBL1134769, “Potent and selective nonpeptide inhibitors of caspases 3 and 7” (J Med Chem, 2001).
pIC50, pKi: −log10 of the molar value. Several values for one entry are separate records, joined by “and”; a condition that tells them apart may be missing. Equal entries are not always repeated. Activity calls are given as the source filed them. No cut-off for these calls is given here.

How the values were obtained:
Caspase-3 [1] = molecular target: T1, Caspase-3 (Homo sapiens, UniProt P42574); assay: Inhibition of recombinant human caspase-3
T1 sequence (P42574 whole entry): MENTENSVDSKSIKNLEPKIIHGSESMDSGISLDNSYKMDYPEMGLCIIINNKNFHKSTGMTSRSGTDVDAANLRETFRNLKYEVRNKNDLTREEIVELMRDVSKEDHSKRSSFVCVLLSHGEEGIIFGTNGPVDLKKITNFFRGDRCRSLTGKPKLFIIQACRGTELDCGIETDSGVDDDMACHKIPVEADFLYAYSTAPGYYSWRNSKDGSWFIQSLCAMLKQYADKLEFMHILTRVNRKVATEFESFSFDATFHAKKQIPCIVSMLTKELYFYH

Caspase-4 = molecular target: T2, Caspase-4 (Homo sapiens, UniProt P49662); assay: Inhibitory activity against caspase-4; conditions: read-out: Ki app
T2 sequence (P49662 whole entry): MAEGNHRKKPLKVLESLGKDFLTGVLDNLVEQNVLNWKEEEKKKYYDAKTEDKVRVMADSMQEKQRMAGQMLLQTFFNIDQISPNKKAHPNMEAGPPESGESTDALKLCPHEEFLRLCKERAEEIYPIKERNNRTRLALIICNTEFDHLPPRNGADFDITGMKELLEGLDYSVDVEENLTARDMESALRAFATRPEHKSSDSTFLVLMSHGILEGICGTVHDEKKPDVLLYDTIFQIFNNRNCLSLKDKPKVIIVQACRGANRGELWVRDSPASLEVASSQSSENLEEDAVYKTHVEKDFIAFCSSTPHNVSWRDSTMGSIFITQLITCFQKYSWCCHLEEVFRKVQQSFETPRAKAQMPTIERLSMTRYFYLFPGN
Summary of the method: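 Recombinant full-length human caspase 4, ~10 units/assay, in potassium acetate pH 5.8 with 1 mM EDTA, 10% sucrose, 0.1% CHAPS and 5 mM β-mercaptoethanol. Substrate 100 μM Ac-LEED-AMC. Read at 360/460 nm, 30 °C, 5% final DMSO. Single-dose screen (typically 5–50 μM), then IC50 curves for actives.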

Caspase-1 = molecular target: T3, Caspase-1 (Homo sapiens, UniProt P29466); assay: Inhibitory activity against caspase-1; conditions: read-out: Ki app
T3 sequence (P29466 whole entry): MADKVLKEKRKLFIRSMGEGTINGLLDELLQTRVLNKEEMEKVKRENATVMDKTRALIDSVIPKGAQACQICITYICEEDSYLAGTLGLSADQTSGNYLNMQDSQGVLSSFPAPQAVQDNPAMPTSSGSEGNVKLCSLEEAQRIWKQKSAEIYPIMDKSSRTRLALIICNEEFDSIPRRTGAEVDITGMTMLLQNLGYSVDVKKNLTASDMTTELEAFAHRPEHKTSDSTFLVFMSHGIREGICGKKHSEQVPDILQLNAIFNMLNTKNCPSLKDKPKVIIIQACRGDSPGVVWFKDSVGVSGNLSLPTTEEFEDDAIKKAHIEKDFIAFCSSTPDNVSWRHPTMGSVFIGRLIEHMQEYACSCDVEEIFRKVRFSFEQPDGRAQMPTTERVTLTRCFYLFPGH
Summary of the method: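 Recombinant full-length human caspase 1, ~10 units/assay, in 25 mM K+HEPES pH 7.5 with 10% sucrose, 0.1% CHAPS and 5 mM β-mercaptoethanol. Substrate 10 μM Ac-YVAD-AMC. AMC read at 360/460 nm, 30 °C, with 5% final DMSO. Single-dose screen (typically 5–50 μM), followed by IC50 curves for active compounds.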

Caspase-9 = molecular target: T4, Caspase-9 (Homo sapiens, UniProt P55211); assay: Inhibitory activity against Caspase-9; conditions: read-out: Ki app
T4 sequence (P55211 whole entry): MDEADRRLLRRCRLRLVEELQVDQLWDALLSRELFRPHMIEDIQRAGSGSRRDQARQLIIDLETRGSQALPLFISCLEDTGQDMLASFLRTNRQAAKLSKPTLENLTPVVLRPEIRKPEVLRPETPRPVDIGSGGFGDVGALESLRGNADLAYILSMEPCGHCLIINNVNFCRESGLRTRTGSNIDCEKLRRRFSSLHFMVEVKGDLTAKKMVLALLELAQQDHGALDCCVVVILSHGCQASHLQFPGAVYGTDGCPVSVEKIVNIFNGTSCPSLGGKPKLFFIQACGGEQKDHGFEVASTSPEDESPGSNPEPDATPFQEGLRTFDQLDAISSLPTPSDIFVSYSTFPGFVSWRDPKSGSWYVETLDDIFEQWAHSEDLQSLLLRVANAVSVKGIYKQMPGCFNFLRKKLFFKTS

Caspase-7 = molecular target: T5, Caspase-7 (Homo sapiens, UniProt P55210); assay: Inhibitory activity against Caspase-7; conditions: read-out: Ki app
T5 sequence (P55210 whole entry): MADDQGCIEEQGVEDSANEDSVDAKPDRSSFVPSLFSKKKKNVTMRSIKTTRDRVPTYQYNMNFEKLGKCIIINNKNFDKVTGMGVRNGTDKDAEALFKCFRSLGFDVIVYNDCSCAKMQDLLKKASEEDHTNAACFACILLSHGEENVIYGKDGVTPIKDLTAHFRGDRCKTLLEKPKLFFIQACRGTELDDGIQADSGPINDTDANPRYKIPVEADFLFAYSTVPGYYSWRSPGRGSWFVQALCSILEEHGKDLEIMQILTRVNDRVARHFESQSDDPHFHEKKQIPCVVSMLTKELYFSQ
Summary of the method: (§1)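 Recombinant full-length human caspase 3 or 7, ~10 units/assay (1 unit = 1 pmol AMC/min). Substrate 10 μM Ac-DEVD-AMC. AMC fluorescence at 360/460 nm, 30 °C, with 5% final DMSO. Single-dose screen (typically 5–50 μM), then IC50 curves; repeated IC50s had CVs typically <30%.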

Caspase-8 = Caspase-8 (Homo sapiens, UniProt Q14790); assay: Inhibitory activity against Caspase-8; conditions: read-out: Ki app
Summary of the method: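 Recombinant full-length human caspase 8, ~10 units/assay, in Na+MOPS pH 7.5 with 10% glycerol, 0.25 mM EDTA and 5 mM β-mercaptoethanol. Substrate 10 μM Ac-IETD-AMC. Fluorescence at 360/460 nm, 30 °C, 5% final DMSO. Compounds screened at a single dose (typically 5–50 μM), then full IC50 curves for actives.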

Caspase-2 = molecular target: T6, Caspase-2 (Homo sapiens, UniProt P42575); assay: Inhibitory activity against caspase-2; conditions: read-out: Ki app
T6 sequence (P42575 whole entry): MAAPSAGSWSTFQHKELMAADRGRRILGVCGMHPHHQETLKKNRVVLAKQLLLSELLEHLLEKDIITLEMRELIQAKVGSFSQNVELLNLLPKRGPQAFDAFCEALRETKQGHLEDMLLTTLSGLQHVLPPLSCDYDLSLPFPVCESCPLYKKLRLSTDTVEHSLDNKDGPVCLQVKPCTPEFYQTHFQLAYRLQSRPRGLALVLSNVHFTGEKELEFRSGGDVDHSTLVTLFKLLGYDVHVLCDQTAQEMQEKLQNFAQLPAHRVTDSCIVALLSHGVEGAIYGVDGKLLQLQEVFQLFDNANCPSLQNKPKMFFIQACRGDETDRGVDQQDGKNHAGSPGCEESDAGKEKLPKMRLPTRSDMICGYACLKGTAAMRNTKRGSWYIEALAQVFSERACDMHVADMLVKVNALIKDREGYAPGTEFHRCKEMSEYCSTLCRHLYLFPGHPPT
Summary of the method: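 Recombinant full-length human caspase 2 (~10 units/assay) in 50 mM sodium acetate pH 6.2 with 10% glycerol, 0.25 mM EDTA and 5 mM β-mercaptoethanol. Substrate 25 μM Ac-VDVAD-AMC. Fluorescence at 360/460 nm, 30 °C, final DMSO 5%. Compounds screened at a single dose (typically 5–50 μM), then full IC50 curves where activity was seen.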

Caspase-6 = molecular target: T7, Caspase-6 (Homo sapiens, UniProt P55212); assay: Inhibitory activity against Caspase-6; conditions: read-out: Ki app
T7 sequence (P55212 whole entry): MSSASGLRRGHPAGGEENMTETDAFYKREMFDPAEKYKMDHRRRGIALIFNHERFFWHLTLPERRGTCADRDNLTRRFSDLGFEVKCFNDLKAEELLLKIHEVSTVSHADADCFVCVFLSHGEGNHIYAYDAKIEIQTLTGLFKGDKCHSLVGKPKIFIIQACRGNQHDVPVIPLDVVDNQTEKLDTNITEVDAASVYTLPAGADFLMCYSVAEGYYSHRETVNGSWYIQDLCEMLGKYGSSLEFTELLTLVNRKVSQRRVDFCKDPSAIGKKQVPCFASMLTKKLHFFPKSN
Summary of the method: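 Recombinant full-length human caspase 6 (~10 units/assay) in 50 mM Tris-HCl pH 7.4 with 0.1% CHAPS, 1.5 mM MgCl2, 1 mM EDTA and 5 mM β-mercaptoethanol. Substrate 10 μM Ac-DEVD-AMC. AMC monitored at 360/460 nm, 30 °C, final DMSO 5%. Single-dose screen (typically 5–50 μM), then IC50 determination.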

Caspase-3 [2] = molecular target: T1, Caspase-3; assay: Inhibitory activity against caspase-3; conditions: read-out: Ki app; summary of the method: as §1
C20/A4 [3] = assay: In vitro inhibition of Chondrocyte cell line C20/A4 apoptosis at 25 uM of compound; assay type: functional, Homo sapiens
Summary of the method: (§2)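 Immortalized human chondrocyte line C20/A4 seeded at 20 000 cells/well overnight, then exposed 24 h to 4 μg/mL camptothecin with or without compound. Floating and adherent cells combined and lysed 30 min at 4 °C, then clarified at 14000g. Mono- and oligonucleosome DNA fragments measured by cell death ELISA; result expressed as % inhibition of apoptosis.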

C20/A4 [4] = assay: In vitro inhibition of Chondrocyte cell line C20/A4 apoptosis at 10 uM of compound; assay type: functional, Homo sapiens; summary of the method: as §2
Caspase-3 [5] = molecular target: T1, Caspase-3; assay: In vitro inhibition of Caspase-3 in presence of naive chondrocyte cell cytosol
Summary of the method: (§3)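 IC50 against recombinant full-length human caspase 3 (~10 units/assay; 1 unit = 1 pmol AMC/min), with cytosol from uninduced (nonapoptotic) chondrocytes making up 90% of assay volume. Assay buffer was 25 mM K+HEPES pH 7.5, 0.1% CHAPS, 50 mM KCl and 5 mM β-mercaptoethanol, with 10 μM Ac-DEVD-AMC. AMC was read at 30 °C (ex 360/em 460 nm) with 5% final DMSO.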

Caspase-3 [6] = molecular target: T1, Caspase-3; assay: In vitro inhibition of Caspase-3 in presence of uninduced chondrocyte cell cytosol; summary of the method: as §3
Jurkat (Homo sapiens) [7] = assay: In vitro inhibition of Jurkat cell apoptosis at 50 uM of compound
Caspase-3 [8] = molecular target: T1, Caspase-3; assay: In vitro inhibition of Caspase-3 in presence of camptothecin induced chondrocyte cell cytosol.
Summary of the method: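 IC50 measured in cytosol from camptothecin-treated (apoptotic) chondrocytes at 90% of assay volume. Two conditions: the endogenous caspase 3-like activity alone, or with added recombinant human caspase 3 (~10 units/assay). Buffer was 25 mM K+HEPES pH 7.5, 0.1% CHAPS, 50 mM KCl and 5 mM β-mercaptoethanol, with 10 μM Ac-DEVD-AMC. AMC fluorescence was read at 30 °C (ex 360/em 460 nm) with 5% final DMSO.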

Jurkat (Homo sapiens) [9] = assay: In vitro inhibition of Jurkat cell apoptosis at 10 uM of compound
C20/A4 [10] = assay: In vitro inhibition of Chondrocyte cell line C20/A4 apoptosis at 25 uM of compound; Not active; assay type: functional, cell-based; conditions: Homo sapiens; summary of the method: as §2
C20/A4 [11] = assay: In vitro inhibition of Chondrocyte cell line C20/A4 apoptosis at 10 uM of compound; Not active; assay type: functional, cell-based; conditions: Homo sapiens; summary of the method: as §2

Sequence of Caspase-8 (Q14790 217-374 limits assumed): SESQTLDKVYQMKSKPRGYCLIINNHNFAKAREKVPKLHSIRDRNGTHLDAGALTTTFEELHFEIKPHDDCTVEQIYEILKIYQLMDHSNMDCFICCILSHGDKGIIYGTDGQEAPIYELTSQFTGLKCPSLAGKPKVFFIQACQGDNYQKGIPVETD
Sequence of Caspase-8 (Q14790 385-479 limits assumed): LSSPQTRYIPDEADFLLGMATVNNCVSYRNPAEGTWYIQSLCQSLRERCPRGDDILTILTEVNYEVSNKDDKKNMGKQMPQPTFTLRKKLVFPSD

SMILES	pIC50 (Caspase-3 [1])	pKi (Caspase-4)	pKi (Caspase-1)	pKi (Caspase-9)	pKi (Caspase-7)	pKi (Caspase-8)	pKi (Caspase-2)	pKi (Caspase-6)	pKi (Caspase-3 [2])	Inhibition (C20/A4 [3]) [%]	Inhibition (C20/A4 [4]) [%]	Inhibition (Jurkat (Homo sapiens) [7]) [%]	Inhibition (Jurkat (Homo sapiens) [9]) [%]	other results
CN1C(=O)C(=O)c2cc([N+](=O)[O-])ccc21	6.00	5.40	4.92	5.14	6.54	< 4.30	< 4.30	5.77	6.30	–	–	–	–	–
O=C1C(=O)N(Cc2ccccc2)c2ccc([N+](=O)[O-])cc21	6.60	5.30	4.74	5.30	6.77	4.51	< 4.60	6.00	6.89	–	–	–	–	–
CN1C(=O)C(=O)c2cc(S(=O)(=O)N3CCC[C@H]3COc3ccccc3)ccc21	4.52 and 4.33	–	–	–	–	–	–	–	–	85	48	92	41	pIC50 (Caspase-3 [5]): 5.12; pIC50 (Caspase-3 [6]): 5.12; pIC50 (Caspase-3 [8]): 6.08
CN1C(=O)C(=O)c2ccccc21	< 4.30	–	–	–	–	–	–	–	–	–	–	–	–	–
O=C1Nc2ccc(S(=O)(=O)N3CCCC3)cc2C1=O	5.55	< 4.30	5.05	4.92	5.52	< 4.30	< 4.30	< 4.30	5.85	–	–	–	–	–
O=C1C(=O)N(Cc2ccncc2)c2ccc(S(=O)(=O)N3CCC[C@H]3COc3ccccc3)cc21	–	–	–	–	–	–	–	–	–	89	64	–	–	–
CN1C(=O)C(=O)c2cc(C(=O)O)ccc21	< 4.30	–	–	–	–	–	–	–	–	–	–	–	–	–
COC[C@H]1CCCN1S(=O)(=O)c1ccc2c(c1)C(=O)C(=O)N2	4.74	–	–	–	–	–	–	–	–	–	–	22	15	NA (C20/A4 [10]): inactive; NA (C20/A4 [11]): inactive
C=CCN1C(=O)C(=O)c2cc(S(=O)(=O)N3CCC[C@H]3COc3ccccc3)ccc21	–	–	–	–	–	–	–	–	–	95	71	89	60	–
O=C1Nc2ccc(S(=O)(=O)N3CCCC3C(=O)Nc3ccccc3)cc2C1=O (centres undefined)	6.85	–	–	–	–	–	–	–	–	–	–	–	–	–
